The term Ki denotes the equilibrium dissociation constant of an inhibitor or competing ligand from its target. A higher Ki goes with a looser hold on the target.

Active and inactive are the calls of the source. The rule behind the calls is not given here. Where only a bound is given, the exact number is not on record here.

Assay [1] addresses T1, Sphingosine kinase 2 (Mus musculus) (UniProt Q9JIA7).
T1 sequence (whole entry): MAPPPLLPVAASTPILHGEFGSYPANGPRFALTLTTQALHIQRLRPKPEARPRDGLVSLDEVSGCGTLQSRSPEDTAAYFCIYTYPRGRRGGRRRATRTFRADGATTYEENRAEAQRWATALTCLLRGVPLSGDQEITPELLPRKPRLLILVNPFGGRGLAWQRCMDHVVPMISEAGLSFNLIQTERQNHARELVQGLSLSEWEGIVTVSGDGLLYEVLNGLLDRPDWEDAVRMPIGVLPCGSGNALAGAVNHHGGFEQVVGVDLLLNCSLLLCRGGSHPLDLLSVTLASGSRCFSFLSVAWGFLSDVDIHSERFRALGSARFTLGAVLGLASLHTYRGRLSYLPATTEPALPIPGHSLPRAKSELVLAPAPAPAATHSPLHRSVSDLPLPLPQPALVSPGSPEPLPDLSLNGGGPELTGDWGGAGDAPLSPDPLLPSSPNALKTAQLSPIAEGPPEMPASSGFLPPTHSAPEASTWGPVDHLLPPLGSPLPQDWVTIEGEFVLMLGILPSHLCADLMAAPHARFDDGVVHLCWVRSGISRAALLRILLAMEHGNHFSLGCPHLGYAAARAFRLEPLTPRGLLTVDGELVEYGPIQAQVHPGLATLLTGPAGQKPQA
Put plainly: Inhibition of mouse SphK2 expressed in baculovirus infected Sf9 insect cells assessed as remaining activity using sphingosine and [gamma-(32)P]-ATP at 10 uM by scintillation proximity counting. Put shortly: (§1)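 Enzyme source: supernatant (10,000×g) of homogenized Sf9 cells infected with recombinant virus for 72 h, 2-3 μg protein per reaction. Sphingosine substrate at 10 μM for SphK1 and 5 μM for SphK2. Initial screen used inhibitor at 100 μM, with some compounds at 10 μM. Read-out is percent of remaining kinase activity, averaged over three experiments.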
On the technique in general: Scintillation proximity formats need no separation of bound from free tracer.

Assay [2] deals with T1, Sphingosine kinase 2 (Mus musculus). Put plainly: Inhibition of mouse SphK2 expressed in baculovirus infected Sf9 insect cells assessed as remaining activity using sphingosine and [gamma-(32)P]-ATP at 100 uM by scintillation proximity counting. In outline:
as §1

Assay [3] in a line: Selectivity ratio of Ki/Km for human SphK1 to Ki/Km for mouse SphK2. Put shortly:
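Selectivity calculated as (Ki/Km)SphK1 divided by (Ki/Km)SphK2, with sphingosine Km taken as 10 μM for SphK1 and 5 μM for SphK2.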

Assay [4] deals with T2, Sphingosine kinase 1 (Homo sapiens, UniProt Q9NYA1). Briefly: Inhibition of human SphK1 expressed in baculovirus infected Sf9 insect cells using sphingosine and [gamma-(32)P]-ATP by scintillation proximity assay. In outline: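 Ki calculated as Ki = [I]/(K′m/Km – 1), using a sphingosine Km of 10 μM for SphK1 and 5 μM for SphK2. Enzyme came from infected Sf9 cell extract (10,000×g supernatant, 2-3 μg protein).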

Assay [5] concerns the target T2, Sphingosine kinase 1. Put plainly: Inhibition of human SphK1 expressed in baculovirus infected Sf9 insect cells assessed as remaining activity using sphingosine and [gamma-(32)P]-ATP as substrate at 100 uM by scintillation proximity counting. Put shortly: as §1
The next assay deals with T3, Sphingosine kinase 2 (Mus musculus, UniProt Q9JIA7).
T3 sequence (Q9JIA7 whole entry): T1 sequence (whole entry)
Put plainly: Inhibition of mouse SphK2 expressed in baculovirus infected Sf9 insect cells using sphingosine and [gamma-(32)P]-ATP by scintillation proximity assay.

The target of assay [6] is T1, Sphingosine kinase 2 (Mus musculus). Briefly: Inhibition of mouse SphK2 expressed in baculovirus infected Sf9 insect cells using sphingosine and [gamma-(32)P]-ATP at 10 uM by scintillation proximity counting. Put shortly: as §1

T2 sequence (Q9NYA1 whole entry): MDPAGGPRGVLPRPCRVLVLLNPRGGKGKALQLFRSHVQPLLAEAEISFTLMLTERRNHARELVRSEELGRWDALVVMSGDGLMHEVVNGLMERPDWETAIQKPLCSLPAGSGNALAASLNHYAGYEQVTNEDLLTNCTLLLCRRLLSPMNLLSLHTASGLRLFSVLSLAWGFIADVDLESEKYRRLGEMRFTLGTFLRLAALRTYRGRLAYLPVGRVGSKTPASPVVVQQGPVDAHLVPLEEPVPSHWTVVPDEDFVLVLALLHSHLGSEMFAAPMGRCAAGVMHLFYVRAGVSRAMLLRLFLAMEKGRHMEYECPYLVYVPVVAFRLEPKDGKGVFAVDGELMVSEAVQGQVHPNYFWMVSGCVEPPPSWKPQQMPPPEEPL

Consider `CCCCCCCCc1ccc(-c2cnc(N)cn2)cc1`, for which the Activity in assay [1] is 99%.

Take `CCCCCCCCc1ccc(-c2ccc(-n3ccccc3=O)nc2)cc1`: the Activity in assay [1] is 93.7%.

For `CCCCCCCCc1ccc([C@H]2CC[C@H](N)CC2)cc1`, the results for the Activity (in assay [2]; on Sphingosine kinase 1 [5]) were 25% and 47%, respectively. Also, the Selectivity ratio in assay [3] worked out at 0.55. In addition, the inhibition constant (Ki) on Sphingosine kinase 1 [4] was 32 µM; on Sphingosine kinase 2 it was 29 µM.

Turning to `CCCCCCCCc1ccc(C2CCC(=CCO)CC2)cc1` (stereo unspecified), the Activity came out at 66.7% in assay [2] and 100% at Sphingosine kinase 1 [5].

As for `CCCCCCCCc1ccc([C@H]2CC[C@H]([N+](C)(C)C(C)C)CC2)cc1`, the Activity turned out to be 11.5% in assay [2] and 49.1% on Sphingosine kinase 1 [5]. In addition, the Ki on Sphingosine kinase 1 [4] was above 100 µM; on Sphingosine kinase 2, 33 µM.

As to `CCCCCCCCc1ccc(-c2cccc(N3CCNCC3)n2)cc1`, the Activity in assay [1] is 87.3%.

As for `CCCCCCCCc1ccc([C@H]2CC[C@H]([N+](C)(C)CCO)CC2)cc1`, the Activity in assay [2] is 3%; on Sphingosine kinase 1 [5] it was 10.5%. The Selectivity ratio in assay [3] is 2.5. For the same compound, the inhibitory constant (Ki) at Sphingosine kinase 1 [4] is 70 µM; at Sphingosine kinase 2, 14 µM.

`CCCCCCCCc1ccc([C@H]2CC[C@H](NCCC)CC2)cc1`: the Activity stood at 5.5% in assay [2] and 15.8% on Sphingosine kinase 1 [5].

For `C=CCN[C@H]1CC[C@@H](c2ccc(CCCCCCCC)cc2)CC1`, the Activity was 100% in assay [2] and 91.8% on Sphingosine kinase 1 [5].

Regarding `CCCCCCCCc1ccc([C@H]2CC[C@@H](NC(C)C)CC2)cc1`, the Activity in assay [2] turned out to be 16.5%; on Sphingosine kinase 1 [5], 90%.

In the case of `CCCCCCCCc1ccc([C@H]2CC[C@H](NCCCC)CC2)cc1`, the Activity was 20.1% in assay [2] and 20.5% at Sphingosine kinase 1 [5].

On to `CCCCCCCCc1ccc([C@H]2CC[C@@H](NC3CC3)CC2)cc1`, for which the figures for the Activity (in assay [2]; at Sphingosine kinase 1 [5]) were 116% and 113%, respectively.

As to `CCCCCCCCc1ccc([C@H]2CC[C@@H](NCCC)CC2)cc1`, the Activity in assay [2] stood at 18.3%; at Sphingosine kinase 1 [5], 75.6%.

Consider `CCCCCCCCc1ccc([C@H]2CC[C@@H](N(C)C(C)C)CC2)cc1`, for which the results for the Activity (in assay [2]; on Sphingosine kinase 1 [5]) were 101% and 113%, respectively.

Consider `CCCCCCCCc1ccc([C@H]2CC[C@@H]([N+](C)(C)C)CC2)cc1`, for which the Activity turned out to be 8.3% in assay [2] and 65.8% on Sphingosine kinase 1 [5]. Moreover, the inhibition result in assay [6] was “Active”.

As to `C=CCN[C@H]1CC[C@H](c2ccc(CCCCCCCC)cc2)CC1`, the figures for the Activity (in assay [2]; on Sphingosine kinase 1 [5]) were 5.7% and 19%, respectively.

On to `CCCCCCCCc1ccc([C@H]2CC[C@@H](N(C)CCC)CC2)cc1`, for which the Activity in assay [2] was 65.5%; on Sphingosine kinase 1 [5], 90.7%.

As to `CCCCCCCCc1ccc([C@H]2CC[C@H](NCc3ccncc3)CC2)cc1`, the Activity in assay [2] turned out to be 23%; at Sphingosine kinase 1 [5] it was 33%.

Regarding `CCCCCCCCc1ccc([C@H]2CC[C@H](N(C)CCC)CC2)cc1`, the Activity was determined as 45.9% in assay [2] and 77% at Sphingosine kinase 1 [5].

Take `C=CC[N+](C)(C)[C@H]1CC[C@H](c2ccc(CCCCCCCC)cc2)CC1`: the results for the Activity (in assay [2]; on Sphingosine kinase 1 [5]) were 2.1% and 30.4%, respectively.

As for `CCCCCCCCc1ccc([C@H]2CC[C@H]([N+](C)(C)Cc3ccccc3)CC2)cc1`, the values for the Activity (in assay [2]; at Sphingosine kinase 1 [5]) were 8.3% and 25.7%, respectively.

Regarding `CCCCCCCCc1ccc([C@H]2CC[C@@H]([N+](C)(C)CCO)CC2)cc1`, the Activity in assay [2] came to 32.6%; at Sphingosine kinase 1 [5], 80.9%. Further, the inhibition entry in assay [6] is “Active”.

For the compound `CCCCCCCCc1ccc([C@H]2CC[C@H](N(C)C)CC2)cc1`, the values for the Activity (in assay [2]; on Sphingosine kinase 1 [5]) were 9% and 46.3%, respectively. In addition, in assay [3], the Selectivity ratio came out at 0.74. Besides, the Ki stood at 40 µM at Sphingosine kinase 1 [4] and 27 µM at Sphingosine kinase 2.

For `CCCCCCCCc1ccc(C2CCC(=NO)CC2)cc1` (stereo unspecified), the Activity was 56.5% in assay [2] and 130% at Sphingosine kinase 1 [5].

On to `CCCCCCCCc1ccc([C@H]2CC[C@@H](NC)CC2)cc1`, for which the Activity in assay [2] came to 5.4%; at Sphingosine kinase 1 [5], 69.8%. Besides, the inhibition constant (Ki) is above 100 µM at Sphingosine kinase 1 [4] and 40 µM at Sphingosine kinase 2.

For `CCCCCCCCc1ccc([C@H]2CC[C@H](NCc3ccccc3)CC2)cc1`, the figures for the Activity (in assay [2]; on Sphingosine kinase 1 [5]) were 53.3% and 83.9%, respectively.

As for `C#CCN[C@H]1CC[C@H](c2ccc(CCCCCCCC)cc2)CC1`, the Activity in assay [2] amounted to 100%; at Sphingosine kinase 1 [5], 109%.

Take `CCCCCCCCc1ccc(C2CCC(O)(C[N+](=O)[O-])CC2)cc1` (stereo unspecified): the Activity in assay [2] is 52.7%; on Sphingosine kinase 1 [5] it was 100%.

For the compound `CCCCCCCCc1ccc(C2CCC(N)(C#N)CC2)cc1` (stereo unspecified), the Activity was 61.8% in assay [2] and 101% at Sphingosine kinase 1 [5].

With `CCCCCCCCc1ccc([C@H]2CC[C@@H](N(C)C)CC2)cc1`, the Activity was found to be 50.8% in assay [2] and 83.9% at Sphingosine kinase 1 [5].

Turning to `CCCCCCCCc1ccc([C@H]2CC[C@H](NC3CC3)CC2)cc1`, the Activity in assay [2] worked out at 77%; at Sphingosine kinase 1 [5] it was 65%.

On to `CCCCCCCCc1ccc([C@H]2CC[C@@H]([N+](C)(C)C(C)C)CC2)cc1`, for which the Activity in assay [2] is 10.4%; at Sphingosine kinase 1 [5], 101%. Moreover, the inhibition result in assay [6] is “Active”.

`CCCCCCCCc1ccc(C2CCC(=CC(=O)OC)CC2)cc1` (stereo unspecified): the Activity (in assay [2]; on Sphingosine kinase 1 [5]) was 101% throughout.

Consider `CCCCCCCCc1ccc([C@H]2CC[C@@H]([N+](C)(C)CCC)CC2)cc1`, for which the Activity in assay [2] turned out to be 3.2%; at Sphingosine kinase 1 [5], 25.1%. The inhibition entry in assay [6] was “Active”.

With `CCCCCCCCc1ccc([C@H]2CC[C@@H](NCCO)CC2)cc1`, the values for the Activity (in assay [2]; at Sphingosine kinase 1 [5]) were 8.9% and 22.4%, respectively.

As for `CCCCCCCCc1ccc([C@H]2CC[C@H](NCCO)CC2)cc1`, the Activity in assay [2] was 8.5%; at Sphingosine kinase 1 [5] it was 21.6%. Also, in assay [3], the Selectivity ratio is 1.23. Besides, the Ki was 22 µM at Sphingosine kinase 1 [4] and 38 µM at Sphingosine kinase 2.

Regarding `CCCCCCCCc1ccc([C@H]2CC[C@H](NC(C)C)CC2)cc1`, the figures for the Activity (in assay [2]; at Sphingosine kinase 1 [5]) were 23.9% and 24.6%, respectively.

With `C#CCN[C@H]1CC[C@@H](c2ccc(CCCCCCCC)cc2)CC1`, the Activity in assay [2] stood at 101%; at Sphingosine kinase 1 [5], 100%.

Consider `CCCCCCCCc1ccc([C@H]2CC[C@@H](NCCCC)CC2)cc1`, for which the results for the Activity (in assay [2]; on Sphingosine kinase 1 [5]) were 60.6% and 100%, respectively.

Turning to `CCCCCCCCc1ccc([C@H]2CC[C@H](O)CC2)cc1`, the values for the Activity (in assay [2]; on Sphingosine kinase 1 [5]) were 70.9% and 113%, respectively.

Regarding `CCCCCCCCc1ccc([C@H]2CC[C@H](NC)CC2)cc1`, the figures for the Activity (in assay [2]; on Sphingosine kinase 1 [5]) were 7.7% and 15.7%, respectively.

`CCCCCCCCc1ccc([C@H]2CC[C@@H](NCc3ccccc3)CC2)cc1`: the values for the Activity (in assay [2]; on Sphingosine kinase 1 [5]) were 67.2% and 98.4%, respectively.
